In ChEMBL document CHEMBL3352188, “Synthesis, antimicrobial and molecular docking studies of enantiomerically pure N-alkylated β-amino alcohols from phenylpropanolamines” (2014):
In brackets after ≈: the same amount, converted by molar mass. Activity calls are given as the source filed them. The rule behind the calls is not given here.

What was measured:
[1] = tested on: Shigella flexneri; test: Antimicrobial activity against Shigella flexneri MTCC 1457 at 1 mg/disc after 24 hrs by disc diffusion assay; format: functional
In short: (§1)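 Disc diffusion on Mueller Hinton agar. Inoculum was grown in MHB for 24 h at 37 °C, swabbed onto the plates and dried for 10 min. Discs with 1 mg compound were left 30 min at room temperature for diffusion, then incubated at 37 °C for 24 h. Inhibition zone was read in mm; run twice. Solvent was the negative control, streptomycin the positive control.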

[2] = tested on: Staphylococcus aureus; test: Antimicrobial activity against […] Staphylococcus aureus MTCC 96 at 1 mg/disc after 24 hrs by disc diffusion assay; format: functional; in short: as §1
[3] = tested on: Klebsiella aerogenes; test: Antimicrobial activity against Enterobacter aerogenes MTCC 111 at 1 mg/disc after 24 hrs by disc diffusion assay; format: functional; in short: as §1
[4] = tested on: Proteus vulgaris; test: Antimicrobial activity against Proteus vulgaris MTCC 1771 at 1 mg/disc after 24 hrs by disc diffusion assay; format: functional; in short: as §1
[5] = tested on: Salmonella enterica subsp. enterica serovar Paratyphi B; test: Antimicrobial activity against Salmonella paratyphi B at 1 mg/disc after 24 hrs by disc diffusion assay; format: functional; in short: as §1
[6] = tested on: Bacillus subtilis; test: Antimicrobial activity against Bacillus subtilis MTCC 441 at 1 mg/disc after 24 hrs by disc diffusion assay; format: functional; in short: as §1
[7] = tested on: Micrococcus luteus; test: Antimicrobial activity against Micrococcus luteus MTCC 106 at 1 mg/disc after 24 hrs by disc diffusion assay; format: functional; in short: as §1
[8] = tested on: Salmonella typhimurium; test: Antimicrobial activity against Salmonella typhimurium MTCC 1251 at 1 mg/disc after 24 hrs by disc diffusion assay; format: functional, Salmonella enterica subsp. enterica serovar Typhimurium; in short: as §1
[9] = tested on: Candida albicans; test: Antimicrobial activity against Candida albicans MTCC 227 at 1 mg/disc after 24 hrs by disc diffusion assay; format: functional
[10] = tested on: Pseudomonas aeruginosa; test: Antimicrobial activity against Pseudomonas aeruginosa MTCC 741 at 1 mg/disc after 24 hrs by disc diffusion assay; format: functional; in short: as §1
[11] = tested on: Staphylococcus aureus; test: Antimicrobial activity against Staphylococcus aureus MTCC 96 at 1 mg/disc after 24 hrs by disc diffusion assay; format: functional; in short: as §1
[12] = tested on: Malassezia pachydermatis; test: Antimicrobial activity against Malassezia pachydermatis at 1 mg/disc after 24 hrs by disc diffusion assay; format: functional
[13] = tested on: Klebsiella pneumoniae; test: Antimicrobial activity against Klebsiella pneumoniae MTCC 109 at 1 mg/disc after 24 hrs by disc diffusion assay; format: functional; in short: as §1
[14] = tested on: Pseudomonas aeruginosa; test: Bactericidal activity against Pseudomonas aeruginosa MTCC 741 after 24 hrs by two fold dilution method; format: functional; conditions: MTCC 741, 24 h
In short: (§2)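 Tubes held 5 mL MHB with two-fold dilutions from 1000 to 7.81 µg/mL and were inoculated with 5 × 10^5 to 1 × 10^6 cells in 0.1 mL MHB, incubated without shaking. Turbidity was checked at 20 h, tubes vortexed and re-incubated 4 h.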

[15] = tested on: Salmonella enterica subsp. enterica serovar Paratyphi B; test: Bactericidal activity against Salmonella paratyphi B after 24 hrs by two fold dilution method; format: functional; in short: as §2
[16] = tested on: Candida albicans; test: Antimicrobial activity against Candida albicans MTCC 227 after 48 to 72 hrs by two fold dilution method; format: functional
In short: (§3)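 Yeast was grown in Sabouraud dextrose broth at 28 °C for 48 h and tested per CLSI reference methods. Two-fold serial dilutions from 1000 to 7.81 µg/mL, compound in DMSO (2%), in 96-well plates, incubated 48–72 h at 28 °C. MIC was the lowest concentration with no visible fungal growth. Ketoconazole was the positive control.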

[17] = tested on: Staphylococcus aureus; test: Antimicrobial activity against methicillin-resistant Staphylococcus aureus MTCC 96 after 24 hrs by two fold dilution method; format: functional; conditions: MTCC 96, 24 h
In short: (§4)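 Broth two-fold serial dilution in 96-well plates from 1000 to 7.81 µg/mL, compound in DMSO (2%). Inoculum was grown in MHB for 24 h at 37 °C; plates were incubated 24 h at 37 °C. 5 µL of broth was spotted onto MHA; MIC was the lowest concentration with no visible growth on agar. Streptomycin was the positive control.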

[18] = tested on: Bacillus subtilis; test: Bactericidal activity against Bacillus subtilis MTCC 441 after 24 hrs by two fold dilution method; format: functional; conditions: MTCC 441, 24 h; in short: as §2
[19] = tested on: Shigella flexneri; test: Antimicrobial activity against Shigella flexneri MTCC 1457 after 24 hrs by two fold dilution method; format: functional; conditions: MTCC 1457, 24 h; in short: as §4
[20] = tested on: Shigella flexneri; test: Bactericidal activity against Shigella flexneri MTCC 1457 after 24 hrs by two fold dilution method; format: functional; conditions: MTCC 1457, 24 h; in short: as §2
[21] = tested on: Klebsiella aerogenes; test: Antimicrobial activity against Enterobacter aerogenes MTCC 111 after 24 hrs by two fold dilution method; format: functional; conditions: MTCC 111, 24 h; in short: as §4
[22] = tested on: Staphylococcus aureus; test: Bactericidal activity against Staphylococcus aureus MTCC 96 after 24 hrs by two fold dilution method; format: functional; conditions: MTCC 96, 24 h; in short: as §2
[23] = tested on: Salmonella typhimurium; test: Bactericidal activity against Salmonella typhimurium MTCC 1251 after 24 hrs by two fold dilution method; format: functional, Salmonella enterica subsp. enterica serovar Typhimurium; conditions: Salmonella enterica, MTCC 1251, 24 h; in short: as §2
[24] = tested on: Klebsiella aerogenes; test: Bactericidal activity against Enterobacter aerogenes MTCC 111 after 24 hrs by two fold dilution method; format: functional; conditions: MTCC 111, 24 h; in short: as §2
[25] = tested on: Salmonella enterica subsp. enterica serovar Paratyphi B; test: Antimicrobial activity against Salmonella paratyphi B after 24 hrs by two fold dilution method; format: functional; in short: as §4
[26] = tested on: Malassezia pachydermatis; test: Antimicrobial activity against Malassezia pachydermatis after 48 to 72 hrs by two fold dilution method; format: functional; in short: as §3
[27] = tested on: Klebsiella pneumoniae; test: Antimicrobial activity against Klebsiella pneumoniae MTCC 109 after 24 hrs by two fold dilution method; format: functional; conditions: MTCC 109, 24 h; in short: as §4
[28] = tested on: Micrococcus luteus; test: Bactericidal activity against Micrococcus luteus MTCC 106 after 24 hrs by two fold dilution method; format: functional; conditions: MTCC 106, 24 h; in short: as §2
[29] = tested on: Candida albicans; test: Fungicidal activity against Candida albicans MTCC 227 after 48 to 72 hrs by two fold dilution method; format: functional
[30] = tested on: Malassezia pachydermatis; test: Fungicidal activity against Malassezia pachydermatis after 48 to 72 hrs by two fold dilution method; format: functional
[31] = tested on: Staphylococcus aureus; test: Bactericidal activity against methicillin-resistant Staphylococcus aureus MTCC 96 after 24 hrs by two fold dilution method; format: functional; conditions: MTCC 96, 24 h; in short: as §2
[32] = tested on: Klebsiella pneumoniae; test: Bactericidal activity against Klebsiella pneumoniae MTCC 109 after 24 hrs by two fold dilution method; format: functional; conditions: MTCC 109, 24 h; in short: as §2
[33] = tested on: Staphylococcus aureus; test: Antimicrobial activity against Staphylococcus aureus MTCC 96 after 24 hrs by two fold dilution method; format: functional; conditions: MTCC 96, 24 h; in short: as §4
[34] = tested on: Pseudomonas aeruginosa; test: Antimicrobial activity against Pseudomonas aeruginosa MTCC 741 after 24 hrs by two fold dilution method; format: functional; conditions: MTCC 741, 24 h; in short: as §4
[35] = tested on: Proteus vulgaris; test: Bactericidal activity against Proteus vulgaris MTCC 1771 after 24 hrs by two fold dilution method; format: functional; conditions: MTCC 1771, 24 h; in short: as §2
[36] = tested on: Micrococcus luteus; test: Antimicrobial activity against Micrococcus luteus MTCC 106 after 24 hrs by two fold dilution method; format: functional; conditions: MTCC 106, 24 h; in short: as §4
[37] = tested on: Bacillus subtilis; test: Antimicrobial activity against Bacillus subtilis MTCC 441 after 24 hrs by two fold dilution method; format: functional; conditions: MTCC 441, 24 h; in short: as §4
[38] = tested on: Salmonella typhimurium; test: Antimicrobial activity against Salmonella typhimurium MTCC 1251 after 24 hrs by two fold dilution method; format: functional, Salmonella enterica subsp. enterica serovar Typhimurium; conditions: Salmonella enterica, MTCC 1251, 24 h; in short: as §4
[39] = tested on: Proteus vulgaris; test: Antimicrobial activity against Proteus vulgaris MTCC 1771 after 24 hrs by two fold dilution method; format: functional; conditions: MTCC 1771, 24 h; in short: as §4

Row | Structure (SMILES) | inhibition zone (IZ) [1] | inhibition zone (IZ) [2] | inhibition zone (IZ) [3] | inhibition zone (IZ) [4] | inhibition zone (IZ) [5] | inhibition zone (IZ) [6] | inhibition zone (IZ) [7] | inhibition zone (IZ) [8] [mm] | inhibition zone (IZ) [9] | inhibition zone (IZ) [10] | inhibition zone (IZ) [11] | inhibition zone (IZ) [12] | inhibition zone (IZ) [13] | MIC [17] [µg/mL] | MIC [19] [µg/mL] | MIC [21] [µg/mL] | MIC [25] [µg/mL] | MIC [27] [µg/mL] | MIC [33] [µg/mL] | MIC [34] [µg/mL] | other results
1 | CC[C@@H](C)N[C@@H](C)[C@H](O)c1ccccc1.Cl (mixture of isomers) | inactive | inactive | inactive | inactive | 10 mm | inactive | inactive | 10 | inactive | inactive | 10 mm | inactive | inactive | – | – | – | – | – | – | – | –
2 | COc1ccc([C@H](C)N[C@H](C)[C@@H](O)c2ccccc2)cc1.Cl | 17 mm | 18 mm | 18 mm | 18 mm | 17 mm | 18 mm | 19 mm | 14 | 16 mm | 14 mm | 17 mm | 19 mm | 17 mm | 62.5 | 62.5 | 62.5 | 125 | 62.5 | 62.5 | 125 | MBC [14]: 250 µg/mL; MBC [15]: 250 µg/mL; MIC [16]: 62.5 µg/mL; MBC [18]: 125 µg/mL; MBC [20]: 125 µg/mL; MBC [22]: 125 µg/mL; MBC [23]: 250 µg/mL; MBC [24]: 125 µg/mL; MIC [26]: 62.5 µg/mL; MBC [28]: 125 µg/mL; MFC [29]: 62.5 µg/mL; MFC [30]: 62.5 µg/mL; MBC [31]: 125 µg/mL; MBC [32]: 125 µg/mL; MBC [35]: 125 µg/mL; MIC [36]: 62.5 µg/mL; MIC [37]: 62.5 µg/mL; MIC [38]: 125 µg/mL; MIC [39]: 62.5 µg/mL
3 | CC[C@H](C)N[C@H](C)[C@@H](O)c1ccccc1.Cl (mixture of isomers) | inactive | inactive | inactive | 10 mm | inactive | inactive | 10 mm | 10 | inactive | 10 mm | inactive | 10 mm | inactive | – | – | – | – | – | – | – | –
4 | CN[C@@H]1[C@H](O[C@H]2[C@H](O[C@H]3[C@H](O)[C@@H](O)[C@H](N=C(N)N)[C@@H](O)[C@@H]3N=C(N)N)O[C@@H](C)[C@]2(O)C=O)O[C@@H](CO)[C@H](O)[C@H]1O [STREPTOMYCIN] | 30 mm | 30 mm | 22 mm | 30 mm | 30 mm | 30 mm | 26 mm | 18 | – | 30 mm | 14 mm | – | 20 mm | 6.25 (≈ 10.7 µM) | 6.25 (≈ 10.7 µM) | 25 (≈ 43 µM) | 62.5 (≈ 107 µM) | 6.25 (≈ 10.7 µM) | 6.25 (≈ 10.7 µM) | 25 (≈ 43 µM) | MIC [36]: 6.25 µg/mL (≈ 10.7 µM); MIC [37]: 6.25 µg/mL (≈ 10.7 µM); MIC [38]: 30 µg/mL (≈ 51.6 µM); MIC [39]: 25 µg/mL (≈ 43 µM)
